Our source for the inhibition and outcome values is PubChem BioAssay AID492951 (Molecular Libraries Program, Specialized Chemistry Center, …, 2010).

The structures appear in SMILES notation. Unmarked numbers belong to inactive results. The source made the active and inactive calls.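 The calls were made as follows: active = inhibition above 10%; inactive = the rest.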

Sequence of Hexokinase-4 (Homo sapiens) (P35557 whole entry, looked up): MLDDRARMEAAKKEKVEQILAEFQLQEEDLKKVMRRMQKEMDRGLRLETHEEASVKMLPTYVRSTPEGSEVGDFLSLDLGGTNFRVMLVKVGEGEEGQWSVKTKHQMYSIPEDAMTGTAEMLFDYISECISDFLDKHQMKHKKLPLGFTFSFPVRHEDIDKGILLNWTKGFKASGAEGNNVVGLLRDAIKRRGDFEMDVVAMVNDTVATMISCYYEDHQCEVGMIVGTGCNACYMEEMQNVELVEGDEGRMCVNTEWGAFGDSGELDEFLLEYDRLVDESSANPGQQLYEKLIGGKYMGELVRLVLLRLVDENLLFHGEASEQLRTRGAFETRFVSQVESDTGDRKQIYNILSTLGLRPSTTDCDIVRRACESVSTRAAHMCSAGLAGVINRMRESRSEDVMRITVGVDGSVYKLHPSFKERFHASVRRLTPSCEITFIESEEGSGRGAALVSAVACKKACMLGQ

This experiment addresses Hexokinase-4 (Homo sapiens) (UniProt P35557). The experiment in a line: hGlck enzyme activity off-target inhibitors – biochemical, recombinant hGlck, counter-screen for TbHK1 inhibitor project (AID 492951). The settings on record: G6PDH-coupled NADH absorbance 340 nm, at 10 µM; hits give high values. In short, it runs like this: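 Test system: recombinant human glucokinase, G6PDH-coupled; Medium: pH 7.9 TEA buffer, MgCl2, NAD+; Also added: 20 mM glucose as reaction starter, plus 1 mM ATP; Compound dosing: single final test compound dose of 10 µM; Schedule: 10 min preincubation at room temperature; Measured by: NADH formation by absorbance at 340 nm; Repeats: triplicate.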
Take `COc1ccc(C(=O)Nc2cc(Cl)ccc2O)cc1`: the inhibition was 22.2% (active).
On to `COc1ccc2c(c1)CN(c1cc(Cl)ccc1C(=O)O)C2=O`, for which the result was inactive.
Regarding `O=c1c2ccc(F)cc2sn1Cc1ccccc1`, the inhibition is 56.1% (active).
Still for that read-out and setting: next, `O=c1c2cc(F)c(F)cc2sn1-c1ccccc1`: 16.9% (active).
With `O=C(Nc1cc(Cl)ccc1C(=O)O)c1ccsc1`, the outcome was inactive.
In the case of `O=C(Cn1sc2ccccc2c1=O)Nc1ccc(C(F)(F)F)cc1`, the inhibition is 23.8% (active).
For `COc1cccc(-n2sc3ccccc3c2=O)c1`, the inhibition is 49.9% (active).
Take `COc1ccc(C(=O)Nc2cc(Cl)ccc2S(N)(=O)=O)cc1`: the inhibition is 11.1% (active).
In the case of `COc1ccc(C(=O)NC(CC(=O)O)c2cccc(Cl)c2)cc1` (stereo not given), the outcome was inactive.
For `CC(C)(C)c1ccc(C(=O)N2CCC(=O)c3ccc(Cl)cc32)cc1`, the outcome was inactive.
The same measure, in the same setting: the entry for `COc1ccc(S(=O)(=O)Nc2cc(Cl)ccc2C(=O)O)cc1` is “inactive”.
Take `COC(=O)c1ccc(Cl)cc1NC(=O)c1ccc(OC)cc1`: the inhibition is 18.2% (active).
With `CCOC(=O)c1ccncc1NC(=O)c1ccc(OC)cc1`, the result was inactive.
Same read-out and setting: the entry for `O=C(Nc1cc(Cl)ccc1C(=O)O)c1cocn1` is “inactive”.
Consider `O=C(Nc1ccccc1)n1sc2ccccc2c1=O`, for which the inhibition was 32.9% (active).
On the same count and under the same terms, the figure for `Cc1ccc(C(=O)Nc2cc(Cl)ccc2C(=O)O)c(C)c1` is 12.5% (active); for `Cc1ccc(NC(=O)Cn2sc3ccccc3c2=O)cc1` it is 2.1%; for `O=c1c2ccccc2sn1-c1ccc(Cl)cc1Cl` it is 65.6% (active).
As to `CC(C)(C)c1ccc(C(=O)Nc2cc(Cl)c(Cl)cc2C(=O)O)cc1`, the outcome was inactive.
Regarding `O=C(Nc1cc(Cl)ccc1C(=O)O)c1ccc2c(c1)CCC2`, the inhibition was 12.2% (active).
